Hits are enriched below; roughly 3.5% of the tested compounds scored in any of these assays.
MrgX1 ag = agonists of human MrgX1 receptor, primary screen, HEK293 cells, Fluo-4 calcium flux; Mas-related G-protein coupled receptor member X1 (Homo sapiens), Q96LB2; Fluo-4 calcium fluorescence, agonist mode; active compounds read high; B-score at 10 µM; 310,000 tested, 0.44% active;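 active = calcium response B-score plate-corrected fluorescence ratio at least 3 library SD, with starting fluorescence B-score inside 5 SD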
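Material – MrgX1-expressing HEK293 cells · Input – 15,000 cells seeded per well · Dosing – compound as first of three additions · Times – overnight seeding, then 1 h dark dye loading · Measured by – kinetic Fluo-4 NW fluorescence of intracellular calcium · Read-out – B-scored fluorescence response ratio · Benchmarks – positive and negative control wells on each plate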
RGS4 block = RGS4 inhibitors, primary screen, cell-based, HEK293 M3R inducible RGS4, calcium flux | Regulator of G-protein signaling 4 (Homo sapiens), P49798 | Fluo-4 calcium flux; active compounds read high; triggered by carbachol at its EC20 | B-score at 10 µM | 310,000 tested, 0.45% active;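 active = B-score, a plate-corrected calcium signal, over three deviations above library mean, with baseline fluorescence within five deviations of library mean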;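 also: RGS4 expression induced by doxycycline in cells with stable M3 receptor; B-score is computed from the integrated fluorescence ratio over baseline after carbachol; higher B-score means a larger calcium signal and so more RGS4 inhibition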
Target sequence (P49798 whole entry, looked up): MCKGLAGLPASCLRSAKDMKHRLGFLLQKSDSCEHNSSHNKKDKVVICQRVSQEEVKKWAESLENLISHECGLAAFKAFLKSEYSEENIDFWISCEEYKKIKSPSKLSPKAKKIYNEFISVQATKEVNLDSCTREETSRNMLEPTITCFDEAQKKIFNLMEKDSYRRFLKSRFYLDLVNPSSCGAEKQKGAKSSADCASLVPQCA
MrgX1 PAM = positive allosteric modulators of MrgX1, primary screen, HEK293 cells, Fluo-4 calcium flux; Mas-related G-protein coupled receptor member X1 (Homo sapiens), Q96LB2; B-score at 10 µM; FDSS; active compounds read high; 310,000 tested, 0.63% active; AID 588675, 2011;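 active = plate-corrected calcium response at least 3 library SD above typical, normal starting fluorescence, not activating the receptor alone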;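 also: compound read alongside a low EC10 to EC30 dose of BAM8-22 agonist; peak minus trough fluorescence over baseline measured at the second addition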
MrgX1 antag = antagonists of human MrgX1 receptor, primary screen, HEK293 cells, Fluo-4 calcium flux; BAM8-22 antagonism; active compounds read low; B-score at 10 µM; 310,000 tested, 1.3% active; AID 588676, 2011;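 active = calcium-response B-score plate-corrected more than 3 library SD below zero, starting fluorescence within 5 deviations, no agonist response on first addition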;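 also: peak minus trough fluorescence over baseline after final BAM8-22 challenge near maximal dose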
RGS4 act = RGS4 potentiators or activators, primary screen, cell-based, HEK293 M3R inducible RGS4, calcium flux. carbachol calcium flux Fluo4; active compounds read low. B-score at 10 µM. 310,000 tested, 0.92% active;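 active = B-score of the integrated calcium signal more than 4 SD below the library mean, with starting fluorescence not abnormally high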;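 also: negative B-score means reduced calcium response which marks RGS4 activation or potentiation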
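Test system: HEK293 cells with stable M3R and inducible RGS4; also added: carbachol at ECmax as muscarinic agonist stimulus; schedule: dye loading 30 min 37 °C, buffer rest 30 min RT; technique: kinetic calcium fluorescence imaging with Fluo4-AM dye, 2 µM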
MrgX1 PAM conf = MrgX1 positive allosteric modulators, duplicate retest, confirmation, HEK293 cells, Fluo-4 calcium flux; shares compounds with MrgX1 PAM; Fluo-4 calcium fluorescence, FDSS; activation (ratio percentage), % at 10 µM; 1,200 tested, 13% active; AID 602413, 2012;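 active = ratio at least 3 SD above the weak peptide control, stable starting fluorescence, no direct agonism earlier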;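 also: compound followed by low BAM8-22 agonist challenge near EC20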
HEK293 Ca flux = nonspecific calcium signal in parental HEK293, confirmation, counter-screen for MrgX1 antagonist project, parental HEK293 cells, Fluo-4 calcium flux. shares compounds with MrgX1 antag. Fluo-4 calcium fluorescence, FDSS. fluorescence ratio F(max-min)/F0 at 10 µM. 4,000 tested, 2% active. AID 624111, 2012;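 active = duplicate-averaged calcium fluorescence ratio at least three times the standard deviation of buffer wells, a nonspecific response in parental cells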
HEK293 Ca counter = calcium response in parental HEK293 cells, primary screen, counter-screen for MrgX1 allosteric activator project, cell-based, Fluo-4 calcium flux, duplicate. shares compounds with MrgX1 antag. Fluo-4 fluorescence ratio; active compounds read high. fluorescence ratio F(max-min)/F0 at 10 µM. 4,000 tested, 0.4% active;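 active = calcium fluorescence ratio, averaged over duplicates, at least 3 SD of the buffer-well ratio, meaning a nonspecific response in receptor-free cells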;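 also: untransfected parental HEK293 lacking MrgX1 used as counterscreen for MrgX1 allosteric activators; fluorescence change taken during the second addition on a kinetic imager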
HEK293 Ca cntr2 = calcium response in parental HEK293 cells, primary screen, counter-screen for MrgX1 agonist project, cell-based, Fluo-4 calcium flux, duplicate, agonist mode; shares compounds with MrgX1 antag; 4,000 tested, 8.7% active; Fluo-4 calcium fluorescence (FDSS); active compounds read high; fluorescence ratio F(max-min)/F0 at 10 µM;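 active = calcium fluorescence ratio at least three times the spread of buffer wells, meaning a non-specific response in parental cells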
Numbers without * were called inactive; i = inactive; x = no result shown.

SMILES | MrgX1 ag | RGS4 block | MrgX1 PAM | MrgX1 antag | RGS4 act | MrgX1 PAM conf | HEK293 Ca flux | HEK293 Ca counter | HEK293 Ca cntr2
COC(=O)c1ccc(C(=O)OC)c(NC(=O)CCC(=O)O)c1 | i | i | i | i | i | x | x | x | x
O=C(NCCc1ccccc1)c1ccccc1NC(=O)C1CCCCC1C(=O)O (centres undefined) | i | i | i | i | i | x | x | x | x
Cc1ccc(C2=CC(c3ccccc3)n3ncnc3N2)cc1 (centres undefined) | i | i | i | i | i | x | x | x | x
Cc1cc(C)cc(-c2nnc(SCc3ccc(C(=O)O)cc3)o2)c1 | i | i | 7.41* | i | i | i | i | i | i
COc1cc(C(=O)Nc2ccccc2C(=O)NCc2cccnc2)cc(OC)c1OC | i | i | 8.9* | i | i | i | i | i | i
Nc1nnc(SCC(=O)c2ccccc2)s1 | i | i | i | i | i | x | x | x | x
N#CC1=C(N)Oc2n[nH]c(-c3ccccc3)c2C12C(=O)Nc1ccccc12 (centres undefined) | i | i | i | i | i | x | x | x | x
COC(=O)c1ccccc1NC(=O)c1ccccc1N(C)S(C)(=O)=O | i | i | 10* | i | i | i | i | i | i
O=c1c([N+](=O)[O-])cccn1Cc1cccc(Cl)c1 | i | i | i | i | i | x | x | x | x
Cc1ccc(NC(=O)CSc2nnc(C3CC3)n2N)cc1S(=O)(=O)N1CCOCC1 | i | i | 7.93* | i | i | i | i | i | i
Cc1ccc(C)c(S(=O)(=O)/N=C2\C=C(NS(=O)(=O)c3ccccc3)C(=O)c3ccccc32)c1 | i | i | i | i | i | x | x | x | x
Nc1nc(C23CC4CCC(CC(C4)C2)C3)cs1 | i | i | 7.08* | i | i | i | i | i | i
Cc1c(OCC(=O)N2C[C@H]3C[C@@H](C2)c2cccc(=O)n2C3)ccc2c3c(c(=O)oc12)CCC3 | i | i | i | i | i | x | x | x | x
CC(=O)N1CCN(C2c3cccc4cccc(c34)C2NS(=O)(=O)c2ccccc2)CC1 (centres undefined) | i | i | i | i | i | x | x | x | x
Cc1c(CC(=O)O)c(=O)oc2c(C)c(OCc3ccc(F)cc3F)ccc12 | i | i | i | i | i | x | x | x | x
Cc1ccc(Nc2cc(C)nc3c(C)cccc23)cc1 | i | i | 7.29* | i | i | i | i | i | i
COCC1CCCN(Cc2nc(C(c3ccccc3)c3ccccc3)no2)C1 (centres undefined) | i | i | 13.9* | i | i | 10.3%* | i | i | i
COc1ccc(NC(=O)CO/N=C2\CCCc3nonc32)cc1 | i | i | i | i | i | x | x | x | x
Cc1cnc(C(=O)NC2CC(C)(C)Cc3c2cnn3-c2cccc(F)c2)cn1 (centres undefined) | i | i | 7.81* | i | i | i | i | i | i
Cc1cc(Nc2ccccc2)nc(-c2ccccc2O)n1 | i | i | i | i | i | x | x | x | x
O=C(COc1ccc(S(=O)(=O)NC2CCCCC2)cc1)NCc1cccnc1 | i | i | i | i | i | x | x | x | x
